# Laboratory results published in ChEMBL document CHEMBL1145203, “Synthesis of new benzoxazinone derivatives as neuropeptide Y5 antagonists for the treatment of obesity” (J Med Chem, 2005).
# How the values were obtained:
# [1] = biological target: T1, Neuropeptide Y receptor type 5 (Rattus norvegicus, UniProt Q63634); assay: Inhibition of [125I]PYY binding to the rat NPY Y5 receptor in C6 cells; format: cell-based
# T1 sequence (Q63634 whole entry): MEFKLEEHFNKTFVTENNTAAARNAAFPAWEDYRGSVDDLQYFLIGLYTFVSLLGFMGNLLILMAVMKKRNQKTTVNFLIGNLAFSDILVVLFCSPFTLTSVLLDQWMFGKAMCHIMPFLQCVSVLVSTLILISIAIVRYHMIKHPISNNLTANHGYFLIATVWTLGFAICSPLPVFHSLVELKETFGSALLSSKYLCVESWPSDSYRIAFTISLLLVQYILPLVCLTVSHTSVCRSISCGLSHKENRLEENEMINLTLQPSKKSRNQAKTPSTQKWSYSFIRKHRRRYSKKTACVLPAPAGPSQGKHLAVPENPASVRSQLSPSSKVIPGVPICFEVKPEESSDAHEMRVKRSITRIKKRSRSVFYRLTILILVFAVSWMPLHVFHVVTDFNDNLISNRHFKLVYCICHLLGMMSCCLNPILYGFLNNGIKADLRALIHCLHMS
# In short: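 Radioligand [125I]-PYY 100 pM, incubated 2 h at 25 °C. Stopped with ice-cold buffer, filtered and washed, bound radioactivity counted. Nonspecific binding defined with 1 µM pNPY; triplicate.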
# [2] = biological target: T2, Neuropeptide Y receptor type 5 (Rattus norvegicus) (UniProt Q63634); assay: Inhibition of PYY effect on forskolin-stimulated cyclic AMP formation in C6 cells expressing rat NPY Y5 receptor; format: functional, cell-based; design: concentration or dose not given beside the values; conditions: concentration not given here
# T2 sequence (whole entry): T1 sequence (Q63634 whole entry)
# In short: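 C6 cells stably expressing rat NPY Y5, grown to 80% confluency in serum-free DMEM with L-glutamine, penicillin and streptomycin. Cells trypsinised 2 h before assay, about 50 000 cells/well. Compounds added with or without PYY; forskolin-stimulated cAMP measured after 30 min by FlashPlate with [125I]succinyl cAMP tracer. Expressed as % cAMP formation versus forskolin controls without PYY; three experiments in duplicate.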
SMILES,IC50 [1] [nM],inhibition [2] [%]
Cc1cccc2c1N(C1CCN(CC(=O)Nc3ccccc3C(=O)c3ccccc3)CC1)C(=O)OC2,> 1000,–
COC(=O)c1ccccc1NC(=O)CN1CCC(N2C(=O)OCc3cc(C)ccc32)CC1,> 1000,–
O=C(CN1CCC(N2C(=O)OCc3cc(Cl)ccc32)CC1)Nc1ccc2c(c1)C(=O)c1ccccc1-2,69,94
CC(=O)c1ccc(NC(=O)CN2CCC(N3C(=O)OCc4ccccc43)CC2)cc1,17.3,95.4
Cc1cccc2c1N(C1CCN(CC(=O)Nc3ccc4c(c3)-c3ccccc3C4O)CC1)C(=O)OC2 (stereo not given),30,100
Cc1cccc2c1N(C1CCN(CC(=O)Nc3ccc(C(=O)c4ccccc4)cc3)CC1)C(=O)OC2,39.6,100
N#Cc1ccc(NC(=O)CN2CCC(N3C(=O)OCc4ccccc43)CC2)cc1,132,88.7
CCn1c2ccccc2c2cc(NC(=O)CN3CCC(N4C(=O)OCc5cccc(OC)c54)CC3)ccc21,765,19.2
O=C(CN1CCC(N2C(=O)OCc3ccccc32)CC1)Nc1ccc(Cl)cc1,300,–
O=C(CN1CCC(N2C(=O)OCc3cc(Cl)ccc32)CC1)Nc1ccc(C2CCCCC2)cc1,112,98.4
COc1cccc2c1N(C1CCN(CC(=O)Nc3ccc4oc5ccccc5c4c3)CC1)C(=O)OC2,55.7,23.6
O=C(CN1CCC(N2C(=O)OCc3ccccc32)CC1)Nc1ccc2c(c1)C(=O)c1ccccc1-2,> 1000,–
Cc1cccc2c1N(C1CCN(CC(=O)Nc3ccc(Cl)cc3)CC1)C(=O)OC2,> 1000,–
COC(=O)c1ccccc1NC(=O)CN1CCC(N2C(=O)OCc3ccccc32)CC1,> 1000,–
N#Cc1ccc(NC(=O)CN2CCC(N3C(=O)OCc4cc(Cl)ccc43)CC2)cc1,199,91.5
O=C(CN1CCC(N2C(=O)OCc3cc(Cl)ccc32)CC1)Nc1ccc2ncccc2c1,148,71.9
CCn1c2ccccc2c2cc(NC(=O)CN3CCC(N4C(=O)OCc5cc(Cl)ccc54)CC3)ccc21,100,99.3
Cc1cccc2c1N(C1CCN(CC(=O)Nc3ccccc3)CC1)C(=O)OC2,> 1000,–
CC(=O)c1ccc(NC(=O)CN2CCC(N3C(=O)OCc4cc(Cl)ccc43)CC2)cc1,21,99.9
O=C(CN1CCC(N2C(=O)OCc3ccccc32)CC1)Nc1ccc(Oc2ccccc2)cc1,20,100

SMILES,IC50 [1] [nM],inhibition [2] [%]
CC(=O)c1ccc(NC(=O)CN2CCC(N3C(=O)OCc4cc(C)ccc43)CC2)cc1,26,89.4
Cn1c2ccccc2c2cc(NC(=O)CN3CCC(N4C(=O)OCc5ccccc54)CC3)ccc21,9.6,88.7
CCn1c2ccccc2c2cc(NC(=O)CN3CCC(N4C(=O)OCc5c(Cl)cccc54)CC3)ccc21,–,83.4
O=C(CN1CCC(N2C(=O)OCc3cc(Cl)ccc32)CC1)Nc1ccc(Oc2ccccc2)cc1,60.7,99.2
Cc1ccc2c(c1)COC(=O)N2C1CCN(CC(=O)Nc2ccc(Oc3ccccc3)cc2)CC1,104,94.5
O=C(CN1CCC(N2C(=O)OCc3ccccc32)CC1)Nc1ccccc1,> 1000,–
O=C(CN1CCC(N2C(=O)OCc3cc(Cl)ccc32)CC1)Nc1ccc(C(=O)c2ccccc2)cc1,11.2,97.4
O=C(CN1CCC(N2C(=O)OCc3cc(Cl)ccc32)CC1)Nc1ccc2c(c1)-c1ccccc1C2=O,25,100
CCn1c2ccccc2c2cc(NC(=O)CN3CCC(N4C(=O)OCc5cccc(C)c54)CC3)ccc21,50,96.9
O=C(CN1CCC(N2C(=O)OCc3ccccc32)CC1)Nc1ccccc1C(=O)c1ccccc1,> 1000,–
O=C(CN1CCC(N2C(=O)OCc3cc(Cl)ccc32)CC1)Nc1ccc2c(c1)-c1ccccc1C2O (stereo not given),8,100
Cc1cccc2c1N(C1CCN(CC(=O)Nc3ccc4c(c3)-c3ccccc3C4=O)CC1)C(=O)OC2,50,93.8
O=C(CN1CCC(N2C(=O)OCc3ccccc32)CC1)Nc1ccc2c(c1)-c1ccccc1C2=O,23.3,100
O=C(CN1CCC(N2C(=O)OCc3ccccc32)CC1)Nc1cccc2c1-c1ccccc1C2=O,138,–
COC(=O)c1ccccc1NC(=O)CN1CCC(N2C(=O)OCc3cc(Cl)ccc32)CC1,> 1000,–
COC(=O)c1ccccc1NC(=O)CN1CCC(N2C(=O)OCc3cccc(C)c32)CC1,> 1000,–
Cc1ccc2c(c1)COC(=O)N2C1CCN(CC(=O)Nc2ccc3c(c2)C(=O)c2ccccc2-3)CC1,86.7,93.9
O=C(CN1CCC(N2C(=O)OCc3ccccc32)CC1)Nc1ccc2c(c1)-c1ccccc1C2O (stereo not given),8.7,96.1
O=C(CN1CCC(N2C(=O)OCc3cc(Cl)ccc32)CC1)Nc1ccccc1C(=O)c1ccccc1,> 1000,–
O=C(CN1CCC(N2C(=O)OCc3cc(F)ccc32)CC1)Nc1ccc2ncccc2c1,–,93.3
